Assay results reported in ChEMBL document CHEMBL1799953, “Backbone cyclic peptide inhibitors of protein kinase B (PKB/Akt)” (J Med Chem, 2011).
Calls of active or inactive are those of the source. No cut-off for these calls is given here. *1 amine or outer side, *2 acyl side, *3 side chain or, on linkers, in order; H or OH if unused. Where a SMILES comes first, the peptide text is derived from it. Bridges are numbered along the chain shown (N, C = ends). [ ]: non-standard residue; d: D form. N(2-Aminoethyl)Gly = O=C(CN(CCN[*:3])[*:1])[*:2]; Cha = N[C@@H](CC1CCCCC1)C(=O)O; hLeu = CC(C)CC[C@H](N)C(=O)O; Nva = CCC[C@H](N)C(=O)O; Dap = NC[C@H](N)C(=O)O; CO = O=C([*:1])[*:2]

What follows are molecules tested against RAC-alpha serine/threonine-protein kinase (Homo sapiens, UniProt P31749) (assay: Inhibition of Akt using RPRTSSF peptide and [gamma32]ATP at 5 uM by cell-free radioactive assay relative to control).
Chain of RAC-alpha serine/threonine-protein kinase (P31749 whole entry): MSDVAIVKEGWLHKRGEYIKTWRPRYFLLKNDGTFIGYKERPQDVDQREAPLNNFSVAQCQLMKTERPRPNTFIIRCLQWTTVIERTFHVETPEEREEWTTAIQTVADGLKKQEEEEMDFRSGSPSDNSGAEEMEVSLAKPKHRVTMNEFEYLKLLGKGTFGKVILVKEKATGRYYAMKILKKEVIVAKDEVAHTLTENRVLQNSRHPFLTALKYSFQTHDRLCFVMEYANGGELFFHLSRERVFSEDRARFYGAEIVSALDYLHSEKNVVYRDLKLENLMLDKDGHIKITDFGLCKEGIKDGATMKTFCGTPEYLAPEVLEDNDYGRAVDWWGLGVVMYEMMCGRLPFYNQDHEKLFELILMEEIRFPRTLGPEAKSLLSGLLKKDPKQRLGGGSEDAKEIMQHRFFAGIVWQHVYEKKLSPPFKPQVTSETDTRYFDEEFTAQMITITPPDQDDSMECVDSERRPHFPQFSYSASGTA
Method in brief: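 Cell-free 32P kinase assay: HisΔPHPKBEEEFlag (0.005 units, one-step Ni-NTA partial purification), 50 mM Hepes pH 7.4, 0.1 mM EGTA, 0.1% 2-mercaptoethanol, 10 mM magnesium acetate, 3 μM RPRTSSF substrate, 10 μM [γ32P]ATP (1 μCi/well). Inhibitor at 5 μM. Activity loss expressed as percent of uninhibited reaction.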

Row | Structure (SMILES) | inhibition
1 | CCC[C@H](NC(=O)[C@H](CCCNC(=N)N)NC(=O)[C@@H](CCCCN)NC(=O)[C@@H](N)CCCNC(=N)N)C(=O)N[C@@H](Cc1ccc(O)cc1)C(=O)N[C@@H](CN)C(=O)N[C@@H](CCC(C)C)C(N)=O | 27%
2 | CCC[C@H](NC(=O)[C@H](CCCNC(=N)N)NC(=O)[C@@H](Cc1ccc(O)cc1)NC(=O)[C@@H](N)CCCNC(=N)N)C(=O)N[C@@H](Cc1ccc(O)cc1)C(=O)N[C@@H](CN)C(=O)N[C@@H](CCC(C)C)C(N)=O | inactive
3 | CCC[C@H](NC(=O)[C@H](CCCNC(=N)N)NC(=O)[C@@H](Cc1ccccc1)NC(=O)[C@@H](N)CCCNC(=N)N)C(=O)N[C@@H](Cc1ccc(O)cc1)C(=O)N[C@@H](CN)C(=O)N[C@@H](CCC(C)C)C(N)=O | inactive
4 | CCC[C@H](NC(=O)[C@H](CCCNC(=N)N)NC(=O)[C@H](CCCCN)NC(=O)[C@@H](N)CCCNC(=N)N)C(=O)N[C@@H](Cc1ccc(O)cc1)C(=O)N[C@@H](CN)C(=O)N[C@@H](CCC(C)C)C(N)=O | 92%
5 | CCC[C@H](NC(=O)[C@H](CCCNC(=N)N)NC(=O)[C@H](Cc1ccc(O)cc1)NC(=O)[C@@H](N)CCCNC(=N)N)C(=O)N[C@@H](Cc1ccc(O)cc1)C(=O)N[C@@H](CN)C(=O)N[C@@H](CCC(C)C)C(N)=O | 74%
6 | CCC[C@H](NC(=O)[C@H](CCCNC(=N)N)NC(=O)[C@H](Cc1ccccc1)NC(=O)[C@@H](N)CCCNC(=N)N)C(=O)N[C@@H](Cc1ccc(O)cc1)C(=O)N[C@@H](CN)C(=O)N[C@@H](CCC(C)C)C(N)=O | 60%
7 | CCC[C@H](NC(=O)[C@H](CCCNC(=N)N)NC(=O)[C@H]1CCCN1C(=O)[C@@H](N)CCCNC(=N)N)C(=O)N[C@@H](Cc1ccc(O)cc1)C(=O)N[C@@H](CN)C(=O)N[C@@H](CCC(C)C)C(N)=O | inactive
8 | CCC[C@@H]1NC(=O)[C@H](CCCNC(=N)N)NC(=O)CN(C(=O)[C@@H](N)CCCNC(=N)N)CCNC(=O)NCCN(CC(N)=O)C(=O)[C@H](CCC(C)C)NC(=O)[C@H](CN)NC(=O)[C@H](Cc2ccc(O)cc2)NC1=O (H-R[N(2-Aminoethyl)Gly]R[Nva]Y[Dap][hLeu][N(2-Aminoethyl)Gly]-NH2; linker 2-8 via CO) | 30%

Now from value to molecule:

Row | inhibition | Structure (SMILES)
9 | inactive | CCC[C@H](NC(=O)[C@H](CCCNC(=N)N)NC(=O)[C@@H](C)NC(=O)[C@@H](N)CCCNC(=N)N)C(=O)N[C@@H](Cc1ccc(O)cc1)C(=O)N[C@@H](CN)C(=O)N[C@@H](CCC(C)C)C(N)=O
10 | inactive | CCC[C@H](NC(=O)[C@H](CCCNC(=N)N)NC(=O)[C@@H](CC(=O)O)NC(=O)[C@@H](N)CCCNC(=N)N)C(=O)N[C@@H](Cc1ccc(O)cc1)C(=O)N[C@@H](CN)C(=O)N[C@@H](CCC(C)C)C(N)=O
11 | 32% | CCC[C@H](NC(=O)[C@H](CCCNC(=N)N)NC(=O)[C@@H](CN)NC(=O)[C@@H](N)CCCNC(=N)N)C(=O)N[C@@H](Cc1ccc(O)cc1)C(=O)N[C@@H](CN)C(=O)N[C@@H](CCC(C)C)C(N)=O
12 | 81% | CCC[C@H](NC(=O)[C@H](CCCNC(=N)N)NC(=O)[C@H](C)NC(=O)[C@@H](N)CCCNC(=N)N)C(=O)N[C@@H](Cc1ccc(O)cc1)C(=O)N[C@@H](CN)C(=O)N[C@@H](CCC(C)C)C(N)=O
13 | 68% | CCC[C@H](NC(=O)[C@H](CCCNC(=N)N)NC(=O)[C@H](CC(=O)O)NC(=O)[C@@H](N)CCCNC(=N)N)C(=O)N[C@@H](Cc1ccc(O)cc1)C(=O)N[C@@H](CN)C(=O)N[C@@H](CCC(C)C)C(N)=O
14 | 94% | CCC[C@H](NC(=O)[C@H](CCCNC(=N)N)NC(=O)[C@H](CN)NC(=O)[C@@H](N)CCCNC(=N)N)C(=O)N[C@@H](Cc1ccc(O)cc1)C(=O)N[C@@H](CN)C(=O)N[C@@H](CCC(C)C)C(N)=O
15 | 85% | CCC[C@H](NC(=O)[C@H](CCCNC(=N)N)NC(=O)[C@H](CC1CCCCC1)NC(=O)[C@@H](N)CCCNC(=N)N)C(=O)N[C@@H](Cc1ccc(O)cc1)C(=O)N[C@@H](CN)C(=O)N[C@@H](CCC(C)C)C(N)=O (H-R[Cha]R[Nva]Y[Dap][hLeu]-NH2)
